Shown are actives, neighbours in structure and some others; about 1.7% of the full set was active somewhere.
SUMO1 PPI mod – alters human SUMO1 binding to SIM partners | inhibition, % at 20 µM | SUMO1 binding to a labelled peptide, TR-FRET, 1 h | 360,000 compounds, 0.33% hits | AID 602429 | P63165; in the data active means inhibition above about 37%
Target sequence (P63165 whole entry, looked up): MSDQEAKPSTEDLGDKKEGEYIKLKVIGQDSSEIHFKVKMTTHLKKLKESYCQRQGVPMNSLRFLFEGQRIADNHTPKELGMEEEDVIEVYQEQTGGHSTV
LMPTP inh – blocks human LMPTP phosphatase. recombinant LMPTP-A, OMFP fluorogenic substrate, fluorescence intensity. inhibition, % at 20 µM. 360,000 compounds, 0.22% hits. AID 651560;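 active means compounds that cut the enzyme signal by at least half of the control window in the single-dose screen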;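 further: plate controls were DMSO wells with enzyme plus substrate for no effect and substrate without enzyme for full effect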
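Test system: LMPTP-A, protein tyrosine phosphatase of low molecular weight; Input: 0.625 nM enzyme; Incubation: 50 min dark incubation at room temperature; Signal: endpoint fluorescence intensity from OMFP dephosphorylation; Read-out basis: % inhibition versus control wells.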
DNMT1 block – inhibitors of human DNMT1. DNMT1 molecular beacon, Hinp1I cleavage, fluorescence. inhibition (reported as % activation of signal), % at 10 µM. 360,000 compounds, 0.83% hits. P26358; in the data active means inhibition above about 50%
STEP block – blocks human striatal-enriched tyrosine phosphatase; P54829; 360,000 compounds, 0.25% hits; recombinant STEP, OMFP fluorogenic substrate, fluorescence; inhibition, % at 20 µM;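 active means inhibition at 20 µM, scaled per plate between control wells, above about 37%, limit read from the data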;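 further: 0% = DMSO with enzyme and substrate and 100% = substrate only without enzyme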
Target sequence (P54829 whole entry, looked up): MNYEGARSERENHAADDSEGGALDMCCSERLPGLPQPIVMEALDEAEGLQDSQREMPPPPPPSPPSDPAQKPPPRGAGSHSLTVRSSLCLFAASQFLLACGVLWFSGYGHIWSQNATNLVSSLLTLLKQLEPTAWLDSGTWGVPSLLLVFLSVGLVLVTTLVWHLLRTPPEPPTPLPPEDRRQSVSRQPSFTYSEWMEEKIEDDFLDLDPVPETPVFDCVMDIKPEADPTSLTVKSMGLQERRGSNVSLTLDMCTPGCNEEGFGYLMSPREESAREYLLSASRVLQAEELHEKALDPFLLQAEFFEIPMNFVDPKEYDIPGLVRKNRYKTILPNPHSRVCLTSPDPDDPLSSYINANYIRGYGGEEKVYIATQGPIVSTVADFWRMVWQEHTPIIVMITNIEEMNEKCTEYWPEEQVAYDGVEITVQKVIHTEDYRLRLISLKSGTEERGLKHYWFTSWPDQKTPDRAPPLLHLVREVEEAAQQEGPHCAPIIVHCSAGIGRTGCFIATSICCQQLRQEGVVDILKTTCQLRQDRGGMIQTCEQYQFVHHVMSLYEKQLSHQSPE
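Material: STEP (striatal-enriched tyrosine phosphatase) enzyme, cell-free; Compound dosing: 20 µM single dose in 1% DMSO; Technique: fluorescence read at 480 nm ex / 540 nm em; Times: reaction 20 min, ambient temperature; Medium: 50 mM Bis-Tris pH 6.0 with 2.5 mM DTT and 0.005% Tween 20; Also added: OMFP at 25 µM.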
Scp-1 inhibitor – blocks human Scp-1 phosphatase activity | AID 493091 | 340,000 compounds, 0.88% hits | Q9GZU7 | Recombinant Scp1, phosphopeptide, malachite green phosphate absorbance | inhibition, % at 20 µM;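 active means inhibition above about 50% at 20 µM, limit read from the data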;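 further: plate controls were DMSO wells with enzyme for no effect and wells lacking enzyme for full effect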
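Test system – truncated SCP-1 phosphatase (76-261aa) · Reagent – Phosphorylated 17-residue peptide substrate · Incubation – 45 min room-temperature reaction, 5 min colour, 30 min stabiliser · Detection – colorimetric phosphate reagent with accelerator and stabiliser, absorbance at 630 nm · Measure – % inhibition at 20 µM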
Beacon interf DR – counter-screen for DNMT1 inhibitors: spectral interference, dose response; shares compounds with DNMT1 block; molecular beacon fluorescence; IC50, µM; 200 tested, under 10 active; AID 602382
DNMT1 confirm – DNMT1 inhibition confirmation, single concentration | shares compounds with DNMT1 block | DNMT1 molecular beacon HinP1I cleavage, fluorescence | inhibition, % at 10 µM | 2,300 compounds, 8% hits;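 active means average inhibition of at least 30% in the single-concentration confirmation test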
Beacon interf – shows spectral interference in the DNMT1 beacon assay. activation (fluorescence interference), % at 10 µM. DNMT1 molecular beacon spectral interference counterscreen, fluorescence 485/520. 2,300 compounds, 1% hits. shares compounds with DNMT1 block;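 active means activation of at least 30% at 10 µM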;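 further: DNMT1 catalytic domain with a HinP1I cleavage step and a FAM/dabcyl DNA beacon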
STEP conf – confirmation of human STEP phosphatase inhibitors; shares compounds with STEP block; recombinant STEP, OMFP fluorogenic substrate, fluorescence; inhibition, % at 20 µM; 520 compounds, 32% hits; AID 623866;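 further: 0% = enzyme with substrate plus DMSO and 100% = substrate without enzyme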
An asterisk follows results filed as active; · = no result shown. Unless noted, how the calls were made is not given here.

SMILES	SUMO1 PPI mod	LMPTP inh	DNMT1 block	STEP block	Scp-1 inhibitor	DNMT1 confirm	Beacon interf	others
C[C@H](NC(=O)c1ncn2c1c(=O)[nH]c1ccc(Br)cc12)c1ccccc1	-26	56*	90*	54*	·	2	-2	STEP conf=0
Nc1nc(N)c2ncn(C3C=CC(CO)C3)c2n1 (centres undefined)	7	-1	-3	2	·	·	·
O=C(N/N=C/c1ccncc1)c1cc(-c2ccc(Br)s2)[nH]n1	-10	1	2	-2	6	·	·
CSc1ccc(C=NNc2ccc(S(=O)(=O)Nc3ccccc3C(=O)O)cc2[N+](=O)[O-])cc1	96*	91*	86*	44*	5	55*	-8	Beacon interf DR=>99;STEP conf=59*
CCCCOc1cccc(C(=O)O)c1	-5	-2	0	-3	-8	·	·
CCn1c(/C=C/Nc2ccccc2)[n+](CC)c2ccc(Cl)cc21	-1	-1	3	-6	11	·	·
Cc1c(C(N)=O)sc2ncn(CC(=O)OC(C)C)c(=O)c12	2	-1	78*	-4	-5	2	6
COc1ccc(CN2CCc3ccccc3C2)c(OC)c1	1	-3	0	3	-4	·	·
N#Cc1c(NC(=O)CSc2ncnc3sccc23)oc(-c2ccco2)c1-c1ccco1	39	12	92*	2	-1	5	2
CC1COC(C)(CC(=O)NN2C(=O)c3ccccc3C2=O)O1 (centres undefined)	-4	-1	3	0	0	·	·
COC(=O)C1=C(O)/C(=C\c2ccc(CNC(=O)C(=O)Nc3ccc(C)cc3)o2)N=C1C	20	16	96*	5	-7	4	4
CCn1c(SCC(=O)NC2CCCC2)nnc1-c1ccccn1	7	0	-4	-1	-2	·	·
CC(=O)Nc1ccc(NC(=O)C2CCCN2C(=O)Nc2ccccc2[N+](=O)[O-])cc1 (centres undefined)	-24	0	80*	85*	-2	2	6	STEP conf=7
O=C(N/N=C/c1ccc([N+](=O)[O-])o1)c1cc(-c2ccc(-c3ccccc3)cc2)nc2ccccc12	2	2	79*	-1	33	0	2
Cc1ccc(CSc2nnc(SCC(=O)N/N=C/c3c[nH]c4ccccc34)s2)cc1	19	32	62*	12	42	14	-2
O=C(N/N=C/c1cc([N+](=O)[O-])ccc1O)c1ccc(COc2ccc3c(c2)CCC3)o1	0	69*	72*	90*	81*	21	0
COc1cc(C(=O)c2cc3c(cc2C)OCO3)cc(OC)c1OC	1	-1	-3	-1	·	·	·
Cc1cc(Cl)c2oc(C(=O)N3CCN(C(=O)c4ccco4)CC3)c(C)c2c1	2	-2	4	-3	-7	·	·
Cc1ccc(C)c(CN2CCC(CNC(=O)Nc3ccc(F)c(Cl)c3)CC2)c1	-2	0	-6	0	-3	·	·
COc1ccccc1NC(=O)CCc1nnc2ccc(N3CCCCC3)nn12	-3	-1	-1	-3	-5	·	·
c1csc(-c2cc(N3CCCCC3)c3ccccc3n2)c1	-3	40	2	3	-2	·	·
C=CC[C@@H](CC(=O)N[C@H](CO)Cc1ccccc1)C(=O)NC[C@@H](OC(=O)[C@@H](CC=C)Cc1ccc(F)cc1)c1ccccc1	3	0	77*	-1	0	0	5
Cc1ccc(S(=O)(=O)NC(=O)C2(C)CCN2C(=O)C2CCCCC2)nc1 (centres undefined)	-1	-1	0	2	·	·	·
NC(=O)C1CCN(C(=O)C2CCN(S(=O)(=O)c3ccccc3)CC2)CC1	1	-3	81*	0	-7	5	1
Fc1cccc(Cc2c(-c3ccco3)nc3ccc(Cl)cn23)c1	0	1	19	-4	·	·	·
SMILES	SUMO1 PPI mod	LMPTP inh	DNMT1 block	STEP block	Scp-1 inhibitor	DNMT1 confirm	Beacon interf	others
COCc1nc2oc3ccccc3c(=O)c2cc1C(=O)OC	-25	-3	2	3	-7	·	·
COc1cc2nc(CN3CCN(S(=O)(=O)c4cc(C)ccc4C)CC3)[nH]c(=O)c2cc1OC	2	0	92*	-3	-7	3	1
O=C(NCCCn1ccnc1)C(Cc1ccccc1)N1C(=O)c2ccccc2C1=O (centres undefined)	-7	-1	1	48*	0	·	·	STEP conf=36*
CCC(=O)N1CCCC(C)(C(=O)Nc2ccc(C)c(C)c2)C1 (centres undefined)	-3	0	-1	-1	·	·	·
Cc1cc(C)cc(Nc2nc(-c3ccc(S(=O)(=O)N4CCCC4)cc3)cs2)c1	0	4	97*	-2	-4	4	6
CN(C(=O)C1Cc2c(-c3ccccc3Oc3ccccc3)ccnc2O1)c1ccccc1 (centres undefined)	5	9	76*	-2	·	4	10
O=c1cc(-c2ccccc2)nc2nc(-c3ccco3)[nH]n12	54*	51*	104*	86*	-1	-2	4	STEP conf=0
CCCCc1cc(=O)oc2cc(C)c(CN3CCCC3)c(O)c12	27	3	96*	-2	0	3	7
CC(C)(C)c1ccc(-c2csc(NC(=O)CN3C(=O)NC4(CCCCC4)C3=O)n2)cc1	-1	1	54*	6	-17	-1	-2
CCOC(=O)C1CCCN(C(=O)c2cc(-c3ccco3)nc3ccccc23)C1 (centres undefined)	24	51*	100*	20	85*	65*	-1	Beacon interf DR=>99
CC(C)(C)NC(=O)Cc1ccc(S(=O)(=O)N2CCCC2)s1	-1	-2	72*	8	9	3	-1
ON=Cc1cccn1-c1ccccc1	-6	0	-1	-2	-4	·	·
COCCN1C(=O)CCC1(C)c1nnnn1-c1ccc2ccccc2c1 (centres undefined)	-2	-1	·	·	·	·	·
O=c1[nH]c(CSc2nnc(Nc3ccccc3)s2)nc2ccccc12	-3	0	14	-1	-8	·	·

Assay outcomes (PubChem BioAssay)
